# Measured values: ChEMBL document CHEMBL1149311, “Synthesis and antitumor activity of methyltriazene prodrugs simultaneously releasing DNA-methylating agents and the antiresistance drug O(6)-benzylguanine” (J Med Chem, 2004)
# Legend:
# carcinoma cell line = test: Antitumor activity against human NCI ovarian carcinoma cell line panel; type: functional, cell-based
# Procedure, shortened: (§1)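 Tested in the NCI in vitro disease-oriented human tumor cell screen. The endpoints are IC50 (molar concentration giving 50% growth inhibition), TGI (total growth inhibition) and LC50 (50% net cell death). The maximal concentration tested was 100 μM. Subpanel values are means of several individual cell lines.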
# RPMI-8226 = test: Antitumor activity against human RPMI8226 cells; type: functional; procedure, shortened: as §1
# PC-3 = test: Antitumor activity against human PC3 cells; type: functional; procedure, shortened: as §1
# UACC-62 = test: Antitumor activity against human UACC62 cells; type: functional
# Procedure, shortened: (§2)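 NCI in vitro disease-oriented tumour cell line screen. Read-outs are IC50 (molar concentration giving 50% growth inhibition), TGI (molar concentration giving total inhibition of net growth) and LC50 (molar concentration giving 50% net cell death). The maximal concentration tested was 100 μM.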
# NCI [1] = test: Antitumor activity against NCI human melanoma cell line panel; type: functional, cell-based; procedure, shortened: as §1
# HCT-116 = test: Antitumor activity against human HCT116 cells; type: functional; procedure, shortened: as §1
# UACC-257 = test: Antitumor activity against human UACC257 cells; type: functional; procedure, shortened: as §2
# SF-295 = test: Antitumor activity against human SF295 cells; type: functional; procedure, shortened: as §1
# NCI [2] = test: Antitumor activity against human NCI CNS cancer cell line panel; type: functional, cell-based; procedure, shortened: as §1
# MDA-MB-231 = test: Antitumor activity against human MDA-MB-231 cells; type: functional; procedure, shortened: as §1
# SF-539 = test: Antitumor activity against human SF539 cells; type: functional; procedure, shortened: as §1
# NCI [3] = test: Antitumor activity against human NCI colon cancer cell line panel; type: functional, cell-based; procedure, shortened: as §1
# SK-MEL-28 = test: Antitumor activity against human SK-MEL-28 cells; type: functional; procedure, shortened: as §1
# NCI [4] = test: Antitumor activity against human NCI breast cancer cell line panel; type: functional, cell-based; procedure, shortened: as §1
# Hs-578T = test: Antitumor activity against human HS578T cells; type: functional; procedure, shortened: as §1
# T47D = test: Antitumor activity against human T47D cells; type: functional; procedure, shortened: as §2
# UO-31 = test: Antitumor activity against human UO31 cells; type: functional; procedure, shortened: as §2
# NCI-H322M = test: Antitumor activity against human NCI-H322M cells; type: functional; procedure, shortened: as §1
# OVCAR-4 = test: Antitumor activity against human OVCAR4 cells; type: functional; procedure, shortened: as §1
# [5] = Antitumor activity against human LOX IMV1 cells; type: functional, cell-based; procedure, shortened: as §1
# SNB-75 = test: Antitumor activity against human SNB75 cells; type: functional; procedure, shortened: as §2
# OVCAR-3 = test: Antitumor activity against human OVCAR-3 cells; type: functional; procedure, shortened: as §1
# HL-60 = test: Antitumor activity against human HL60 cells; type: functional; procedure, shortened: as §1
# NCI [6] = test: Antitumor activity against human NCI prostate cancer cell line panel; type: functional, cell-based; procedure, shortened: as §1
# MDA-MB-435 = test: Antitumor activity against human MDA-MB-435 cells; type: functional; procedure, shortened: as §1
# EKVX = test: Antitumor activity against human EKVX cells; type: functional; procedure, shortened: as §1
# MCF7 = test: Antitumor activity against human MCF7 cells; type: functional; procedure, shortened: as §1
# KM12 = test: Antitumor activity against human KM12 cells; type: functional; procedure, shortened: as §1
# [7] = system: Non-small cell lung cancer cell line; test: Antitumor activity against human NCI non-small cell lung cancer cell line panel; type: functional, cell-based; procedure, shortened: as §1
# SK-MEL-2 = test: Antitumor activity against human SK-MEL-2 cells; type: functional; procedure, shortened: as §1
# DU-145 = test: Antitumor activity against human DU145 cells; type: functional; procedure, shortened: as §1
# SK-OV-3 = test: Antitumor activity against human SKOV3 cells; type: functional; procedure, shortened: as §1
# HOP-62 = test: Antitumor activity against human HOP62 cells; type: functional; procedure, shortened: as §1
# HCT-15 = test: Antitumor activity against human HCT15 cells; type: functional; procedure, shortened: as §1
# M14 = test: Antitumor activity against human M14 cells; type: functional; procedure, shortened: as §1
# SW-620 = test: Antitumor activity against human SW620 cells; type: functional; procedure, shortened: as §2
# TK-10 = test: Antitumor activity against human TK10 cells; type: functional; procedure, shortened: as §2
# K562 = test: Antitumor activity against human K562 cells; type: functional; procedure, shortened: as §1
# 786-0 = test: Antitumor activity against human 786-0 cells; type: functional; procedure, shortened: as §1
# NCI-H460 = test: Antitumor activity against human NCI-H460 cells; type: functional; procedure, shortened: as §1
# IGROV-1 = test: Antitumor activity against human IGROV1 cells; type: functional; procedure, shortened: as §1
# [8] = read-out: Log LC50 (the source's name) (converted)
smiles,measurement,setting,value
CN(/N=N/c1nc(OCc2ccccc2)c2nc[nH]c2n1)C(=O)N(C)/N=N/c1nc(OCc2ccccc2)c2nc[nH]c2n1,IC50,carcinoma cell line,50 µM
same,TGI,carcinoma cell line,> 100 µM
same,GI50,RPMI-8226,38 µM
same,CC50,RPMI-8226; [8],> 100 µM
same,TGI,RPMI-8226; read-out: Log TGI (converted),> 100 µM
same,GI50,PC-3,40.7 µM
same,CC50,PC-3; [8],> 100 µM
same,TGI,PC-3; read-out: Log TGI (converted),> 100 µM
same,GI50,UACC-62,30.9 µM
same,CC50,UACC-62; [8],> 100 µM
same,TGI,UACC-62; read-out: Log TGI (converted),> 100 µM
same,IC50,NCI [1],47 µM
same,TGI,NCI [1],93 µM
same,GI50,HCT-116,35.5 µM
same,CC50,HCT-116; [8],> 100 µM
same,TGI,HCT-116; read-out: Log TGI (converted),> 100 µM
same,GI50,UACC-257,55 µM
same,CC50,UACC-257; [8],> 100 µM
same,TGI,UACC-257; read-out: Log TGI (converted),> 100 µM
same,GI50,SF-295,32.4 µM
same,CC50,SF-295; [8],> 100 µM
same,TGI,SF-295; read-out: Log TGI (converted),> 100 µM
same,IC50,NCI [2],55 µM
same,TGI,NCI [2],> 100 µM
same,GI50,MDA-MB-231,40.7 µM
same,CC50,MDA-MB-231; [8],> 100 µM
same,TGI,MDA-MB-231; read-out: Log TGI (converted),> 100 µM
same,GI50,SF-539,38 µM
same,CC50,SF-539; [8],> 100 µM
same,TGI,SF-539; read-out: Log TGI (converted),> 100 µM
same,IC50,NCI [3],45 µM
same,TGI,NCI [3],> 100 µM
same,GI50,SK-MEL-28,> 100 µM
same,CC50,SK-MEL-28; [8],> 100 µM
same,TGI,SK-MEL-28; read-out: Log TGI (converted),> 100 µM
same,IC50,NCI [4],39 µM
same,TGI,NCI [4],> 100 µM
same,pKP,Hs-578T,>4
same,GI50,"Hs-578T; Homo sapiens, Hs-578T",25.1 µM
same,CC50,"Hs-578T; Homo sapiens, Hs-578T, read-out: Log LC50 (the source's name) (converted)",> 100 µM
same,TGI,"Hs-578T; Homo sapiens, Hs-578T, read-out: Log TGI (converted)",85.1 µM
same,GI50,T47D,39.8 µM
same,CC50,T47D; [8],> 100 µM
same,TGI,T47D; read-out: Log TGI (converted),> 100 µM
same,GI50,UO-31,36.3 µM
same,CC50,UO-31; [8],> 100 µM
same,TGI,UO-31; read-out: Log TGI (converted),> 100 µM
same,GI50,NCI-H322M,41.7 µM
same,CC50,NCI-H322M; [8],> 100 µM
same,TGI,NCI-H322M; read-out: Log TGI (converted),> 100 µM
same,GI50,OVCAR-4,> 100 µM
same,CC50,OVCAR-4; [8],> 100 µM
same,TGI,OVCAR-4; read-out: Log TGI (converted),> 100 µM
same,GI50,[5],37.2 µM
same,CC50,[5]; [8],> 100 µM
same,TGI,[5]; read-out: Log TGI (converted),> 100 µM
same,GI50,SNB-75,> 100 µM
same,CC50,SNB-75; [8],> 100 µM
same,TGI,SNB-75; read-out: Log TGI (converted),> 100 µM
same,GI50,OVCAR-3,34.7 µM
same,LC50,OVCAR-3,> 100 µM
same,TGI,OVCAR-3; read-out: Log TGI (converted),> 100 µM
same,GI50,HL-60,63.1 µM
same,CC50,HL-60; [8],> 100 µM
same,TGI,HL-60; read-out: Log TGI (converted),> 100 µM
same,IC50,NCI [6],40 µM
same,TGI,NCI [6],> 100 µM
same,GI50,MDA-MB-435,49 µM
same,CC50,MDA-MB-435; [8],> 100 µM
same,TGI,MDA-MB-435; read-out: Log TGI (converted),> 100 µM
same,GI50,EKVX,38 µM
same,CC50,EKVX; [8],> 100 µM
same,TGI,EKVX; read-out: Log TGI (converted),> 100 µM
same,GI50,MCF7,42.7 µM
same,CC50,MCF7; [8],> 100 µM
same,TGI,MCF7; read-out: Log TGI (converted),> 100 µM
same,GI50,KM12,85.1 µM
same,CC50,KM12; [8],> 100 µM
same,TGI,KM12; read-out: Log TGI (converted),> 100 µM
same,IC50,[7],42 µM
same,TGI,[7],> 100 µM
same,GI50,SK-MEL-2,64.6 µM
same,CC50,SK-MEL-2; [8],> 100 µM
same,TGI,SK-MEL-2; read-out: Log TGI (converted),> 100 µM
same,GI50,DU-145,38.9 µM
same,CC50,DU-145; [8],> 100 µM
same,TGI,DU-145; read-out: Log TGI (converted),> 100 µM
same,GI50,SK-OV-3,41.7 µM
same,CC50,SK-OV-3; [8],> 100 µM
same,TGI,SK-OV-3; read-out: Log TGI (converted),> 100 µM
same,GI50,HOP-62,95.5 µM
same,LC50,HOP-62,> 100 µM
same,TGI,HOP-62; read-out: Log TGI (converted),> 100 µM
same,GI50,HCT-15,35.5 µM
same,CC50,HCT-15; [8],> 100 µM
same,TGI,HCT-15; read-out: Log TGI (converted),> 100 µM
same,GI50,M14,70.8 µM
same,CC50,M14; [8],> 100 µM
same,TGI,M14; read-out: Log TGI (converted),> 100 µM
same,GI50,SW-620,72.4 µM
same,CC50,SW-620; [8],> 100 µM
same,TGI,SW-620; read-out: Log TGI (converted),> 100 µM
same,GI50,TK-10,26.9 µM
same,CC50,TK-10; [8],> 100 µM
same,TGI,TK-10; read-out: Log TGI (converted),> 100 µM
same,GI50,K562,75.9 µM
same,CC50,K562; [8],> 100 µM
same,TGI,K562; read-out: Log TGI (converted),> 100 µM
same,GI50,786-0,60.3 µM
same,LC50 (concentration giving 50% net cell death),786-0,> 100 µM
same,TGI,786-0; read-out: Log TGI (converted),> 100 µM
same,GI50,NCI-H460,26.3 µM
same,CC50,NCI-H460; [8],> 100 µM
same,TGI,NCI-H460; read-out: Log TGI (converted),> 100 µM
same,GI50,IGROV-1,34.7 µM
same,CC50,IGROV-1; [8],> 100 µM
same,TGI,IGROV-1; read-out: Log TGI (converted),> 100 µM
